Test results published in ChEMBL document CHEMBL3112548, “Synthesis and biological evaluation of novel tetrahydro-β-carboline derivatives as antitumor growth and metastasis agents through inhibiting the transforming growth factor-β signaling pathway” (J Med Chem, 2014).
The source made the active and inactive calls. The calls are words filed in the database; no cut-off is given here.

Legend:
[1] = Antiproliferative activity against human PC9 cells at 10 uM after 48 hrs by SRB assay; assay type: functional; settings: PC-9, 48 h
How it was run: (§1)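 SRB assay: 1 × 10^4 cells per well in 96-well plates exposed to compound 48 h; fixed with 10% TCA, stained 30 min at room temperature, washed with 1% acetic acid, dye dissolved in 10 mM Tris base, OD 510 nm. Percent inhibition = decrease in absorbance relative to DMSO control wells.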

[2] = molecular target: TGF-beta receptor type-1 (Homo sapiens) (UniProt P36897); test: Inhibition of TGFbetaR1-mediated smad phosphorylation in human HaCaT cells at 1 uM measured within 24 hrs by dual-luciferase reporter gene assay
A549 [3] = test: Antitumor activity against human A549 cells xenografted in nude mouse assessed as suppression of tumor volume at 20 mg/kg, ip qd for 60 days measured up to 60 days; assay type: functional, organism-based; design: dose 20 mg/kg
How it was run: (§2)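 Nude mice (5 weeks old, acclimated 1 week) given 5 × 10^5 A549 cells in PBS subcutaneously; at ~10 mm tumor diameter, 15 mice size-matched into three groups (n = 5): DMSO vehicle, 5.0 mg/kg or 20 mg/kg ip in 50 μL DMSO daily for 60 days. Body weight and tumor dimensions measured daily; volume = 0.52 × AB².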

Mus musculus [4] = test: Toxicity in nude mouse xenografted with human A549 cells assessed as body weight change at 20 mg/kg, ip qd for 60 days measured up to 60 days; assay type: organism-based; design: dose 20 mg/kg, route intraperitoneal; settings: in vivo, 1440 h; how it was run: as §2
[5] = Antiproliferative activity against human H1299 cells after 48 hrs by SRB assay; assay type: functional, cell-based; settings: NCI-H1299, 48 h; how it was run: as §1
A549 [6] = test: Antiproliferative activity against human A549 cells after 48 hrs by SRB assay; assay type: functional, cell-based; settings: A549, 48 h; how it was run: as §1
[7] = Antiproliferative activity against human PC9 cells after 48 hrs by SRB assay; assay type: functional, cell-based; settings: PC-9, 48 h; how it was run: as §1
A549 [8] = test: Antiproliferative activity against human A549 cells assessed as cell viability at 1 uM after 12 hrs by SRB assay; assay type: functional, cell-based
A549 [9] = test: Antimigratory activity against human A549 cells assessed as decrease in cell migration after 12 hrs by wound healing assay; settings: A549, 12 h
A549 [10] = test: Antitumor activity against human A549 cells xenografted in nude mouse assessed as suppression of tumor volume at 5 mg/kg, ip qd for 60 days measured up to 60 days; assay type: functional, organism-based; design: dose 5 mg/kg; how it was run: as §2
[11] = Antimigratory activity against human H1299 cells assessed as inhibition of cell migration after 12 to 24 hrs by transwell migration assay; assay type: functional, cell-based; settings: NCI-H1299
How it was run: (§3)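 Transwell chambers, 8 μm pore filters; 5 × 10^5 cells in DMEM in top chamber with compound, 10% FBS medium below, 37 °C, 5% CO2; after 12−24 h non-migrated cells swabbed off, migrated cells fixed, stained with 0.2% crystal violet in PBS and counted in five random 10× fields per membrane. Means ± SD.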

NCI-H1299 [12] = test: Antiproliferative activity against human H1299 cells assessed as cell viability at 1 uM after 12 hrs by SRB assay; assay type: functional, cell-based
NCI-H1299 [13] = test: Antimigratory activity against human H1299 cells assessed as reduction of cell velocity at 1 uM after 24 hrs by time-lapse video microscopy; assay type: functional, cell-based
How it was run: (§4)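 H1299 cells (5 × 10^4) in 30 mm dishes pretreated with or without compound for 24 h, then tracked by time-lapse microscopy, one frame per 10 min over 10 h; eight random cells per condition; migration distance and speed taken from track plots. Means ± SD, Student's t test.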

A549 [14] = test: Antimigratory activity against human A549 cells assessed as inhibition of cell migration after 12 to 24 hrs by transwell migration assay; assay type: functional, cell-based; how it was run: as §3
4T1 = test: Antitumor activity against mouse 4T1 cells expressing luciferase allograted in ip dosed Balb/c mouse assessed as suppression of tumor volume compound administered for 20 days measured after 20 days; assay type: functional, organism-based
How it was run: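 Female Balb/c mice (6 weeks old) given 5 × 10^4 4T1-luciferase cells into mammary fat pad; after 7 days (~5 mm tumors) 24 mice randomized into DMSO vehicle, 1.0 or 5.0 mg/kg/day ip groups; after 20 days tumor burden quantified as bioluminescence by in vivo imaging. Body weight measured daily. Mean ± SD.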

NCI-H1299 [15] = test: Antimigratory activity against human H1299 cells assessed as reduction in distance at 1 uM after 24 hrs by time-lapse video microscopy; assay type: functional, cell-based; how it was run: as §4
[16] = Antimigratory activity against human H1299 cells assessed as decrease in cell migration after 12 hrs by wound healing assay; settings: NCI-H1299, 12 h
Mus musculus [17] = test: Toxicity in nude mouse xenografted with human A549 cells assessed as body weight change at 5 mg/kg, ip qd for 60 days measured up to 60 days; assay type: organism-based; design: dose 5 mg/kg, route intraperitoneal; settings: in vivo, 1440 h; how it was run: as §2

TGF-beta receptor type-1 (Homo sapiens), sequence (P36897 whole entry, looked up): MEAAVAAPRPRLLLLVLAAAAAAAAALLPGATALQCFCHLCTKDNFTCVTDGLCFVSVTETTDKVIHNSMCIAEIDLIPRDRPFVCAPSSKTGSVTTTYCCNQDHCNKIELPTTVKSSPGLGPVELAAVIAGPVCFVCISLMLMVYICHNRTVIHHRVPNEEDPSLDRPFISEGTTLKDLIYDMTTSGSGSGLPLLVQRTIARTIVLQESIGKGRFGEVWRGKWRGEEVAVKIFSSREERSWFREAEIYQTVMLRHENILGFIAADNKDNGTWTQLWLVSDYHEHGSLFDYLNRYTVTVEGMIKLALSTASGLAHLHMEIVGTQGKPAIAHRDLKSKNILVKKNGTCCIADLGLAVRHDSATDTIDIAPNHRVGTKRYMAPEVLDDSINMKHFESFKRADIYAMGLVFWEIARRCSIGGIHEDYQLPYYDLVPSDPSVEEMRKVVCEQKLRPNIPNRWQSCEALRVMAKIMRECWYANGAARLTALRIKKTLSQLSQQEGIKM

SMILES	inhibition [2] [%]	inhibition at 10 µM [1] [%]	other results
O=C(Cc1ccccc1)N1CCc2c([nH]c3ccc(Br)cc23)C1		47	
CC(C)(C)OC(=O)NC(C(=O)N1CCc2c([nH]c3ccccc23)C1)c1ccccc1 (stereo unspecified)	58.8	31	
NC(C(=O)N1CCc2c([nH]c3ccccc23)C1)c1ccccc1 (stereo unspecified)	10.9	11	
O=C(O)CC1c2[nH]c3ccccc3c2CCN1C(=O)Cc1ccccc1 (stereo unspecified)	4.1	9	
O=C(Cc1ccc(O)c(O)c1)N1CCc2c([nH]c3ccccc23)C1	21	26	
COc1cc2ncnc(Nc3ccc(F)c(Cl)c3)c2cc1OCCCN1CCOCC1 [GEFITINIB]			Activity (A549 [3]): Active; Activity (Mus musculus [4]): Toxic
O=C(Cc1ccc(Cl)cc1)N1CCc2c([nH]c3ccccc23)C1	7.9	33	
CCC1c2[nH]c3ccccc3c2CCN1C(=O)Cc1ccccc1 (stereo unspecified)	52.1	24	
O=C(Cc1ccccc1)N1CCc2c([nH]c3ccc(F)cc23)C1		78	IC50 [5]: 6.19 µM; IC50 (A549 [6]): 4.85 µM; IC50 [7]: 7.09 µM
O=C(Cc1ccccc1)N1CCc2c([nH]c3ccccc23)C1	72.4	59	IC50 [5]: 8.07 µM; Activity (A549 [8]): Active; IC50 (A549 [9]): 0.1 µM; Activity (A549 [10]): Active; IC50 (A549 [6]): 7.9 µM; IC50 [11]: < 0.5 µM; Activity (NCI-H1299 [12]): Active; Activity (NCI-H1299 [13]): Active; IC50 (A549 [14]): < 0.5 µM; Activity (4T1): Dose-dependent effect; IC50 [7]: 5.87 µM; Activity (NCI-H1299 [15]): Active; IC50 [16]: 0.1 µM; Activity (Mus musculus [17]): Toxic
O=C(N1CCc2c([nH]c3ccccc23)C1)C(O)(c1ccccc1)c1ccccc1	12.3	0	
O=C(Cc1ccccc1O)N1CCc2c([nH]c3ccccc23)C1	19.7	33	
O=C(Cc1cccc(O)c1)N1CCc2c([nH]c3ccccc23)C1	29.1	11	
NC(=O)c1ccc(-c2nc(-c3ccccn3)c(-c3ccc4c(c3)OCO4)[nH]2)cc1 [SB-431542]			IC50 [11]: 0.5 µM
CC1c2[nH]c3ccc(O)cc3c2CCN1C(=O)Cc1ccccc1 (stereo unspecified)	11.2	8	
Nc1ccc(CC(=O)N2CCc3c([nH]c4ccccc34)C2)cc1	18.1	8	

Continued, in another order:

inhibition [2] [%]	SMILES	inhibition at 10 µM [1] [%]	other results
9.5	O=C(c1ccccc1)N1CCc2c([nH]c3ccccc23)C1	7	
10.3	O=C(Cc1ccccc1)N1CCc2c([nH]c3ccccc23)C1c1ccccc1 (stereo unspecified)	10	
18.2	COC(=O)CC1c2[nH]c3ccccc3c2CCN1C(=O)Cc1ccccc1 (stereo unspecified)		
11.8	O=Cc1ccc(CC(=O)N2CCc3c([nH]c4ccccc34)C2)cc1	21	
31.1	O=C(CCc1ccccc1)N1CCc2c([nH]c3ccccc23)C1	48	
2.2	O=C(c1cccs1)N1CCc2c([nH]c3ccccc23)C1	9	
64.2	O=C(Cc1ccc(O)cc1)N1CCc2c([nH]c3ccccc23)C1	39	
49	CCN(CC)c1ccc(CC(=O)N2CCc3c([nH]c4ccccc34)C2)cc1	18	
11.8	O=C(Cc1ccc(F)cc1)N1CCc2c([nH]c3ccccc23)C1	21	
50.1	O=C(Cc1ccc(CBr)cc1)N1CCc2c([nH]c3ccccc23)C1	26	
1.1	O=C(c1ccccn1)N1CCc2c([nH]c3ccccc23)C1	4	
12.9	O=C(C(O)c1ccccc1)N1CCc2c([nH]c3ccccc23)C1 (stereo unspecified)	28	
44.3	CC(C)(C)OC(=O)NC(Cc1ccccc1)C(=O)N1CCc2c([nH]c3ccccc23)C1 (stereo unspecified)	0	
